# Compounds with a hit are over-represented: about 1.5% of the library has one in this group of screens.
# HNF4A DNA FP: change in binding of human HNF4 alpha to DNA; 0.3% of 360,000 active; HNF4a-FITC DNA binding, fluorescence polarization, 1 h; P41235; activity change, % at 10 µM; AID 1224865; in the data active = activity change above about 30%, passing the limit was not always enough
# ZTA DNA inh: ZTA (EBV) inhibition in EBNA-1 counter-screen; P03206; ZTA-DNA binding, fluorescence polarization; AID 2234; 0.15% of 320,000 active; inhibition, % at 11 µM; in the data active = inhibition above about 33%
# Target sequence (P03206 whole entry, looked up): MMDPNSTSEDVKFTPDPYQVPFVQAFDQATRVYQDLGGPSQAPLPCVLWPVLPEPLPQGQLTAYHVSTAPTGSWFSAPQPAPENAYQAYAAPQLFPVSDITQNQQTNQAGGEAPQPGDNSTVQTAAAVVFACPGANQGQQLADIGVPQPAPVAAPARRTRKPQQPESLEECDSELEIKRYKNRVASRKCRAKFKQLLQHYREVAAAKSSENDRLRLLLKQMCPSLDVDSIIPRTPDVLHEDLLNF
# LANA-H2A inh: blocks KSHV LANA binding to histone H2A/H2B; Q9QR71; cell-free LANA-H2A/H2B peptide, fluorescence polarization; inhibition, % (test concentration not listed); 0.6% of 320,000 active; in the data active = inhibition mostly above about 10%, no sharp cut-off; inactive = mostly below about 6.7%
# Bfl-1 A1 inh: inhibitors of the anti-apoptotic protein A1, read as caspase activation; AID 2462; 0.066% of 330,000 active; caspase activation, % (no concentration beside the values); MEF A1-2A-BIM cells, Caspase-Glo 3/7 luminescence, 3 h; percent of clofoctol response, vehicle zero;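 active = over half of replicate activation scores above 10%, or exactly half above 10 with the replicate mean above 10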
# CSN inh: CSN deneddylation inhibition | Q92905 | Purified CSN, SCF-Nedd8-OG deneddylation, fluorescence polarization | inhibition, % at 12.5 µM | 0.38% of 360,000 active | AID 651999;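 active = pattern-corrected inhibition above about 35%, with an unprinted fluorescence ratio check between 0.5 and 1.5, limit read from the data, passing the limit was not always enough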;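 also: 0% = enzyme with substrate and 100% = substrate without enzyme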
# Target sequence (Q92905 whole entry, looked up, one chain of several): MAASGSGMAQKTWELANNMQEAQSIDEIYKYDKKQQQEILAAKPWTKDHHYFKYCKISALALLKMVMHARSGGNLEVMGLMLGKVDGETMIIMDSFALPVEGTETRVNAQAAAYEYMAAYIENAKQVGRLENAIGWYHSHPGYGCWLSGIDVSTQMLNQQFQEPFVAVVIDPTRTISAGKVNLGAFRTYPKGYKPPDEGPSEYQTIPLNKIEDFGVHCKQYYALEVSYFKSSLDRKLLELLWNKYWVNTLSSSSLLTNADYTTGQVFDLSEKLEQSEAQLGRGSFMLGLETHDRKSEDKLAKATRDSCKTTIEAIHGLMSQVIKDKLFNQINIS
#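 test system = HEK293T-derived human Csn5 enzyme | amount = 0.24 nM Csn5 enzyme, final concentration | medium = Tris/NaCl/DTT buffer, pH 7.5 | schedule = 90 min reaction at room temperature | signal = FP | evaluation = inhibition of Csn5 cleavage, % | compound dosing = single dose of 12.5 µM compound with 0.25% DMSO | probe or stimulus = 10 nM SCFSkp2-Nedd8OG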
# EBNA-1 inh: blocks EBNA-1 binding to DNA; EBNA-1 DNA binding, fluorescence polarization; AID 1950; inhibition, % at 14.8 µM; 0.34% of 300,000 active; in the data active = inhibition above about 28%
# Starred values were filed as active, the others as inactive; x = no result shown; + = active, no number; ! = a repeat was not active.
SMILES,HNF4A DNA FP,ZTA DNA inh,LANA-H2A inh,Bfl-1 A1 inh,CSN inh,EBNA-1 inh
O=C(Nc1ccc(Cl)cc1)NC1CCCC1Cc1ccco1 (stereo not drawn),3,-13,17*,0,1,-9
CCOc1c(C)cnc2c1c(=O)n(Cc1ccc(Cl)cc1)c(=O)n2C,4,-10,17*,2,0,-6
CCOC(=O)C1=C(CSc2nc(-c3ccccc3)ccc2C#N)OC(N)=C(C#N)C1c1ccc(OC)cc1 (stereo not drawn),39*,16,-7,0,20,-1
O=C(CSc1nnc(-c2ccco2)o1)c1ccc[nH]1,-3,7,4,1,38*,3
COc1ccc(-c2csc(NC(=O)CSc3nc(C)cs3)n2)cc1,-2,-4,-1,0,-2,23
Cc1noc(C)c1CSc1nnc2n(-c3ccccc3)c(=O)c3ccccc3n12,2,-31,21*,1,3,-1
O=C(Nc1ccc2c(c1)OCCO2)C1CC(c2ccccc2Cl)=NO1 (stereo not drawn),-1,-20,9.2*,-1,1,-4
Cc1nnc(-c2cccc(Br)c2)c2cn(-c3ccc(Br)cc3)nc12,63*,-18,-4,0,91,10
CN1CCc2c(sc(NC(=O)c3ccc(S(=O)(=O)N4CCOCC4)cc3)c2C(N)=O)C1,48*,6,-3,0,17,-8
CC(C)N(C)Cc1nnnn1CC(=O)N(C)Cc1ccc(F)cc1,-1,-4,0,0,-1,5
CCc1ccc(/C(C)=N/NC(=O)CNC(=O)/C=C/c2ccco2)cc1,-60,1,1,0,38*,7
COc1cc2cc3c(N)c(C(=O)NCc4ccco4)sc3nc2cc1OC,2,-4,6,0,-1,6
CN(C(=O)COc1ccc(Cl)cc1Br)C1CCCCC1,4,1,53*,-1,-1,4
CCCCN(C(=O)C(C)N1C(=O)c2ccccc2C1=O)c1c(N)n(CC(C)C)c(=O)[nH]c1=O (stereo not drawn),-3,10,14*,0,1,x
COc1ccc(S(=O)(=O)NCC2CC3C=CC2C3)cc1OC (stereo not drawn),-2,6,0,2,4,-14
O=C1/C(=C/Nc2ccc3c(c2)OCO3)CCc2ccccc21,49*,0,4,-8,13,-6
COc1cc2sc3ccc(C#Cc4ccccn4)cc3c(=O)c2cc1OC,175,26,-1,0,54*,4
O=C(CSc1nc2ncc(Cl)cc2[nH]1)N1CCC(Cc2ccccc2)CC1,1,x,3,1,-1,x
CN(C)c1ccc(N/C=C/C(=O)C(C)(C)C)cc1,3,+,-4,1,-5,+
C#CCOCCOCCOCCNc1nc(N2CCN(C(=O)CCCCCCCCCCNC(=O)[C@H]([C@@H](C)CC)n3cc(CCCCCN)nn3)CC2)nc(N2CCN(C(=O)CCCCCCCCCCNC(=O)[C@@H]([C@H](C)O)n3cc(C)nn3)CC2)n1,15,9,-2,0,17,10
COc1cc2c(c(OC)c1OC)C(c1ccccc1C)CC(=O)O2 (stereo not drawn),2,x,x,x,-1,x
CCSc1ccc(-c2nn(-c3ccccc3)cc2/C=C(/C#N)C(=O)NC)cc1,3,6,0,8.3*,1,-8
O=S(=O)(NC1=NCCCCC1)c1ccc(F)cc1,1,0,-3,0,1,-6
N#CC(C#N)=C1NC2(CCCCC2)Cc2ccccc21,0,7,4,0,1,8
O=C(Nc1ccc(S(=O)(=O)Nc2cnc3ccccc3n2)cc1)c1ccc(Cl)cc1Cl,-4,-5,2,0,-1,-1
SMILES,HNF4A DNA FP,ZTA DNA inh,LANA-H2A inh,Bfl-1 A1 inh,CSN inh,EBNA-1 inh
COCCN(CCOC)C(=O)c1ccc(NS(=O)(=O)c2ccc3[nH]c(=O)[nH]c3c2)cc1,-1,-7,33*,0,3,-6
O=C(CSc1ncnc2sc3c(c12)CCCCC3)NCc1ccco1,0,-5,-4,-1,6,0
CC(NC(=O)COC(=O)C1CCN(c2ccc(C(F)(F)F)cn2)CC1)c1ccc(F)cc1 (stereo not drawn),1,8,17*,0,-2,x
Cc1ccc(OCC(=O)OCCN2C(=O)c3ccccc3C2=O)cc1C,1,-17,19*,1,1,-15
Cc1cn2c(N)c(/C=C3\C=Nc4ccccc43)c(=O)nc2s1,5,7,-15,-1,3,1
Cc1ccccc1Nc1nc(N)nc(CN(C)c2ccccc2)n1,3,-1,28*,-1,4,7
Cc1cc(O)c(C(=O)/C=C/c2ccc(Cl)cc2)c(=O)o1,7,-12,-4,-1,19,-20
CCOC(=O)c1c(CC(C)C)csc1/N=C/C1C(=O)CC(C)(C)CC1=O,-3,-4,-2,-1,36*,1
COc1ccccc1/C=C/C=C1\Oc2c(ccc(O)c2CN2CCN(CCO)CC2)C1=O,40*,10,-28,0,64,5
COc1ccccc1-c1sc2ccccc2c1C#Cc1ccc(N(C)C)cc1,5,x,-1,-1,-3,x
Cn1c(SCC(=O)c2ccccc2)nc2cccnc21,0,20,98*,-1,-3,6
CCCSc1nc2cc(C)c(C)cc2n1CC(C)O (stereo not drawn),3,-1,-5,-1,-2,2
CC(C)C(c1nnnn1Cc1ccc(F)cc1)N1CCC(C(N)=O)CC1 (stereo not drawn),-3,0,39*,0,-9,-26
Cc1ccccc1-n1c(C)cc(/C=N/Nc2ccc([N+](=O)[O-])cn2)c1C,11,4,-1,1,6,2
CCOC(=O)C(C#N)(Cc1cc(OC)cc(OC)c1)Cc1cc(OC)cc(OC)c1,1,-4,2,1,1,-3
Cc1ccc(NC(=O)C(=O)NCCc2c[nH]c3ccccc23)cc1C,4,-8,2,-1,4,5
COc1ccc(Nc2cc(C)nc3ccc(C)cc23)cc1,1,x,x,x,4,x
CC(C)N1C(=O)S/C(=C/c2ccc(Sc3nc4ccccc4[nH]3)o2)C1=O,88*,2,3,-1,5,-2
CN(C)CCCN1c2ccccc2Sc2ccc(Cl)cc21,-1,0,2.8*!,-1,4,-2
O=S(=O)(c1ccc(Br)s1)N1CCN(c2ccc(F)cc2)CC1,14,-1,-4,2,4,-19
COc1ccc(N(C(=O)c2snc(C(N)=O)c2N)C(C(=O)NC2CCCCC2)c2ccc(F)cc2)c(OC)c1 (stereo not drawn),0,15,18*,0,12,-3
CCCCOc1ccc(C(=O)Oc2cccnc2)cc1,2,5,-2,-1,3,11

# Assay outcomes: PubChem, several laboratories
